Peptide text beside a SMILES is read from it.
Key:
[1] = test system: mixed P. aeruginosa–S. aureus biofilms; assay: Clearance of established biofilm; assay type: cell-based, Pseudomonas aeruginosa + Staphylococcus aureus; conditions: concentrations <32 μM in PBS, 24 h, 37°C; crystal violet, 595 nm
In short: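 Preformed mixed P. aeruginosa–S. aureus biofilms were treated with the test compound, with gentamicin as comparator. Residual biomass was stained with crystal violet, and the solubilised dye was read spectrophotometrically at 595 nm. Results are expressed as biofilm percentage. The assay was run in both 96-well round-bottom plates and round-bottom tubes.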

nude mice = assay: In vivo safety assay; parameters: species or system mouse; conditions: 10 mg/kg or 20 mg/kg subcutaneously, 24 h after injection
In short: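 Twelve 6-week-old female athymic NU/NU nude mice were randomised into 3 groups of 4. Groups received 10 or 20 mg/kg test compound injected subcutaneously into the back skin. Serum was assayed for ALT, AST, urea, CREA and UA. Heart, liver, spleen, lung and kidney were examined histologically by H&E. Error bars are SD from 3 biological replicates.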

Row | SMILES | Effect on preestablished mixed biofilm [1] | Histological examination of heart, liver, spleen, kidneys, lungs (H&E) (nude mice) | Serum levels of ALT, AST, UA, urea and CREA (nude mice)
1 | CNC(C)C1CCC(N)C(OC2C(N)CC(N)C(OC3OCC(C)(O)C(NC)C3O)C2O)O1 (stereo not drawn) [Gentamicin, gentamicin] | little impact | – | –
2 | NCCCC[C@H](NC(=O)[C@H](CCCCN)NC(=O)[C@H](Cc1c[nH]c2ccccc12)NC(=O)[C@H](CCCCN)NC(=O)[C@H](CCCCN)NC(=O)[C@H](Cc1c[nH]c2ccccc12)NC(=O)[C@@H](N)Cc1c[nH]c2ccccc12)C(=O)N[C@@H](Cc1c[nH]c2ccccc12)C(=O)N[C@@H](Cc1c[nH]c2ccccc12)C(N)=O [Peptide K6] (H-WWKKWKKWW-NH2) | – | no abnormalities | within normal range

Reference: publication PMC9942841 (Proceedings of the National Academy of Sciences of the …, 2023)
